Experimental data of several laboratories.
Each line is one published result; the experiments were not run side by side.
Target: Serine/threonine-protein kinase OSR1 (OXSR1, Homo sapiens, UniProt O95747)

CN(CCCC(F)(F)F)c1nccc(-c2cnn3ncccc23)n1
remaining binding (binding; 1 µM): 100%

O=C(c1ccc(Nc2ncc(Cl)c(-c3ccc(Cl)s3)n2)cc1)N1CCC(N2CCCC2)CC1
remaining binding (binding; competition with immobilised ligand; 1 µM): 87%

C[C@H]1CCN(c2nccc(-c3cnn4ncccc34)n2)C1
remaining binding (binding; 1 µM): 76%

CCN1CCN(Cc2ccc(C(=O)Nc3ccc(C)c(Oc4ccc5c(c4)CC(=O)N5)c3)cc2C(F)(F)F)CC1
remaining binding (binding; competition with immobilised ligand; 1 µM): 97%

CN(C)c1ncc(F)c(-c2cnn3ncccc23)n1
remaining binding (binding; 1 µM): 95%

Cc1cc(C)c(-n2ccn3nc(-c4cccnc4)cc23)cc1NC(=O)c1cc(C#N)cc(S(F)(F)(F)(F)F)c1
remaining binding (cell-free assay; competition with immobilised ligand; 0.1 µM): 87%

COc1cnc(Nc2cccc(S(N)(=O)=O)c2)nc1N1CCN(c2ccccc2)C(=O)C1
remaining binding (binding; competition with immobilised ligand; 1 µM): 100%

Nc1ncc2c(n1)-c1c([nH]c3ccc(C#CC4CC4)cc13)CCCC2
remaining binding (binding; competition with immobilised ligand; 1 µM): 86%

N[C@@H]1CCN(c2nccc(-c3cnn4ncccc34)n2)C1
remaining binding (binding; 1 µM): 100%

CO[C@H]1CC[C@H](CNc2ccc(S(=O)(=O)NC(=O)c3ccc(N4CCN(CC5=C(c6ccc(Cl)cc6)CC(C)(C)CC5)CC4)cc3Oc3cnc4[nH]ccc4c3)cc2[N+](=O)[O-])CC1
remaining binding (cell-free assay; competition with immobilised ligand; 1 µM): 76%

C=CC(=O)N1CCC(C(=O)NCC(=O)N2CCN(c3nc(-c4cnc(N)nc4C(F)F)nc(N4CCOCC4)n3)CC2)CC1
remaining binding (binding; competition with immobilised ligand; 1 µM): 100%

Cc1cnn2ncc(-c3ccnc(N(C)C)n3)c2c1
remaining binding (binding; 1 µM): 84%

O=C(O)[C@@H]1[C@@H](Cn2nnc3ccccc3c2=O)CC[C@H]1C(=O)c1ccc(OCCC2CCOCC2)cc1
remaining binding (cell-free assay; competition with immobilised ligand; 1 µM): 100%

CNC(=O)[C@@H]1CC[C@@H](n2c(-c3ccc4cnccc4c3)nc3ccc(C(=O)NCc4cccc(C(N)=O)c4)cc32)C1
remaining binding (binding; competition with immobilised ligand; 1 µM): 100%

O=C(NCCCN1CCOCC1)c1ccc(Nc2ncc(Cl)c(-c3ccc(Cl)s3)n2)cc1
remaining binding (binding; competition with immobilised ligand; 1 µM): 79%

CNC(=O)c1ccc(Nc2ncc(C(F)(F)F)c(NCc3nccnc3N(C)S(C)(=O)=O)n2)cc1
remaining binding (cell-free assay; competition with immobilised ligand; 0.1 µM): 100%

F[C@@H]1CCN(c2nccc(-c3cnn4ncccc34)n2)C1
remaining binding (binding; 1 µM): 100%

O=C(c1ccc(Nc2ncc(Cl)c(-c3cc4ccccc4s3)n2)cc1)N1CCC(N2CCCC2)CC1
remaining binding (binding; competition with immobilised ligand; 1 µM): 74%

NS(=O)(=O)c1cc(NC(=O)Cc2ccccc2)ccc1Oc1cccc(Cl)c1
remaining binding (cell-free assay; competition with immobilised ligand; 1 µM): 78%

O=C(NCC1CCOCC1)c1n[nH]cc1NC(=O)c1c(F)cccc1F
remaining binding (binding; competition with immobilised ligand; 1 µM): 73%

c1cnn2ncc(-c3ccnc(N4CCC45COC5)n3)c2c1
remaining binding (binding; 1 µM): 62%

CS(=O)(=O)c1cc(C2(NC(=O)c3cncc4c3cnn4-c3ccc(F)cc3)CC2)ccn1
remaining binding (cell-free assay; competition with immobilised ligand; 1 µM): 85%
